Xi reactivation – X-chromosome reactivation activator. XiGFP mouse fibroblasts, % GFP-positive cells imaging, 3 d; cells co-treated with 5-aza-dC sensitizer; scaled so ellipticine positive control = 100%. activation, % at 7.58 µM. 0.055% of 360,000 active. AID 743238;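 active = mean normalized replicate activation at least 10% and every replicate at or above 10%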;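 also: 0% = median of on-plate neutral control wells and 100% = ellipticine 6 µM median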
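Material: SV40-immortalized XiGFP fibroblast cells, line 68-5-11 | Buffer or medium: DMEM containing 5-aza-dC | Dosing: One concentration, pinned | Times: 3 d treatment, 15 min room-temperature fixation | Controls: Ellipticine 6 µM positive control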
SR-BI uptake up – activators of SR-BI mediated HDL lipid uptake. CHO ldlA[mSR-BI] cells, DiI-HDL uptake fluorescence, 3 h; 100 = double the neutral-control signal. activation, % at 12.5 µM. 0.096% of 320,000 active;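 active = mean replicate activation of at least 60% and every replicate at or above 60%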;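 also: 0% = median plate neutral-control signal and 100% = twice that signal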
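Test system: SR-BI-overexpressing, LDLR-lacking CHO cells; Also added: labelled HDL, 10 µg/mL; Measured by: bottom-read cell fluorescence after medium removal, ex 550/em 595 nm; Timing: 3 h uptake period with compound, 37 °C; Buffer or medium: F12, 0.5% BSA, 25 mM HEPES; Doses: single compound concentration, delivered by pin transfer.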
SR-BI DiI inh – mouse SR-BI HDL lipid transfer inhibition; inhibition, % at 12.5 µM; ldlA[mSR-BI] CHO cells, DiI-HDL uptake fluorescence, 3 h; 0.96% of 320,000 active; Q61009;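 active = mean replicate inhibition of at least 70% and a set share of replicates each scoring 70 or more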;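 also: 0% = median of neutral control wells and 100% = median of positive control wells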
HGIII-sPLA2 inh – Blocks human group III sPLA2 activity; Q9NZ20; QFRET BODIPY PC-A2 liposome hydrolysis, fluorescence; inhibition, % at 12.2 µM; 0.56% of 370,000 active; AID 743126;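 active = inhibition above mean plus 3 SD of compounds lying within the high and low control bounds, cut at about 19% in these data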;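 also: 0% = median of test compound wells and 100% = no enzyme DMSO wells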
Target sequence (Q9NZ20 whole entry, looked up): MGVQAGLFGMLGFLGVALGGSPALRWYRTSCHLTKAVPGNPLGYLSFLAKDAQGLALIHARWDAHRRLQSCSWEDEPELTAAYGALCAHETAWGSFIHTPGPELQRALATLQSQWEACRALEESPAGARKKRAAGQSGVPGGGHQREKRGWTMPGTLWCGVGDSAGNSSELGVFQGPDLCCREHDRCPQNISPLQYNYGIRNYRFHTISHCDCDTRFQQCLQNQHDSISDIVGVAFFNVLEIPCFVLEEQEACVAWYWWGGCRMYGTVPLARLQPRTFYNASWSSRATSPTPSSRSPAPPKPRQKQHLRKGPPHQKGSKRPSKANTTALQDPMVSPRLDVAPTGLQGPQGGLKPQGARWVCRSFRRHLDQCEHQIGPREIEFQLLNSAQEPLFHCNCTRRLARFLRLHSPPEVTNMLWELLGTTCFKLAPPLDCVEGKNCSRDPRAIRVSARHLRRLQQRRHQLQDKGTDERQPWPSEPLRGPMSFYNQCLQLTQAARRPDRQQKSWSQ
NSD2 HMT inh – blocks human histone methyltransferase NSD2; inhibition, % at 12.5 µM; NSD2 peptide methylation, AlphaScreen, 120 min; 0.54% of 310,000 active; O96028; in the data active = inhibition above about 50%
ARNT-TACC3 inh – disrupts binding between human ARNT and TACC3; 0.66% of 390,000 active; Q9Y6A5; inhibition, % at 9.99 µM; AlphaScreen His-ARNT PAS-B/GST-TACC3 binding, luminescence; TACC3 fragment carries E629A point mutation;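 active = mean inhibition of replicates at least 50% and at least half of replicates each reaching 50%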;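 also: 0% = complete ARNT plus TACC3 wells and 100% = ARNT alone without TACC3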
sPLA2 confirm – human GIII-sPLA2 inhibition, confirmation; AID 743280; shares compounds with HGIII-sPLA2 inh; 34% of 2,000 active; inhibition, % at 12.2 µM; recombinant hGIII-sPLA2, BODIPY PC-A2 QFRET fluorescence;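 active = mean inhibition across triplicates above the hit cutoff set in the earlier primary screen, cut at about 19% in these data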;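 also: 0% = enzyme with DMSO and 100% = DMSO wells lacking enzyme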
535nm interf – counter-screen for HGIII-sPLA2 inhibitors: 535nm fluorescence interference. 8.5% of 2,000 active. BODIPY FL product fluorescence interference, QFRET. inhibition, % at 12.2 µM. shares compounds with HGIII-sPLA2 inh;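 active = average inhibition above the solvent-only control mean plus 3 SD, cut at about 6% in these data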;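 also: 0% = DMSO with substrate plus product and 100% = DMSO with substrate alone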
BODIPY interf DR – counter-screen for HGIII-sPLA2 inhibitors: 535nm fluorescence interference, dose response; shares compounds with HGIII-sPLA2 inh; BODIPY FL product fluorescence interference, cell-free; IC50, µM; 240 tested, under 10 active;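 active = IC50 at or below 10 µM; inactive = IC50 above 10 µM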
Active calls of the source: *; / = no result given. Shown are actives, neighbours in structure and some others; about 2% of the full set was active somewhere.

SMILES	Xi reactivation	SR-BI uptake up	SR-BI DiI inh	HGIII-sPLA2 inh	NSD2 HMT inh	ARNT-TACC3 inh	sPLA2 confirm	535nm interf	others
O=C(NNC(=S)Nc1cccc(C(F)(F)F)c1)c1ccccc1Cl	0	10	-10	24*	24	20	24*	4
CCN1CCN(C(=O)c2cnn3c(C(F)F)cc(-c4ccc(C)cc4)nc23)CC1	/	-28	28	1	10	0	/	/
Cc1ccc(NC(=S)NNC(=O)c2ccccc2O)c(C)c1	0	-27	27	49*	-1	42	37*	-1	BODIPY interf DR=>122
CC(N)c1csc(Nc2nncc3ccccc23)n1 (configuration not stated)	0	/	/	23*	2	/	2	-8
Cc1csc(NC(=S)NC(=O)c2ccccc2)n1	0	/	/	21*	-1	6	32*	1	BODIPY interf DR=>122
CC1=C(C(=O)N(C)C)CC(CC(=O)NC2CCCCC2)C(=O)N1CCCN1CCCC1=O (configuration not stated)	0	/	/	21*	/	/	0	-8
Cn1c(CCCNC(=O)c2ccccc2)nc2ccccc21	/	6	-6	-1	0	-8	/	/
O=C(NCc1ccccc1)[C@@H]1CCCN1C(=O)[C@H]1CCCN1C(=O)c1ccc(Cl)cc1	1	/	/	21*	/	/	2	-17
Cc1cccc(/C=N\NC(=O)c2ccc(Cl)cc2)c1O	5	-141	141*	37*	-1	10	22*	5
O=c1[nH]c(=S)[nH]c2c1C(c1cc([N+](=O)[O-])c(N3CCOCC3)cc1N1CCOCC1)O2 (configuration not stated)	0	6	-6	5	7	0	/	/
S=C(N/N=C/c1cccs1)NC1CC2CCC1C2 (configuration not stated)	0	-25	25	28*	-1	11	36*	3	BODIPY interf DR=>122
CCN(CC)c1ccc(/C=N/NC(=S)NCc2ccccc2)c(O)c1	1	-63	63	36*	-1	-2	25*	11*
CCN(CC)c1ccc(N)cc1S(=O)(=O)Nc1ccccc1OC	0	13	-13	9	-5	-5	/	/
Cc1ccc(S(=O)(=O)NC2=NCN(CCN3CCOCC3)CN2)cc1	/	3	-3	1	0	-3	/	/
COc1ccc(NC(=O)NNC(=O)c2ccc3ccccc3c2O)cc1OC	0	-115	115*	28*	1	-4	28*	1	BODIPY interf DR=>122
O=C1c2ccccc2C(=O)N1c1nc(-c2cccs2)cs1	/	-6	6	-5	0	-18	/	/
CCCC(=O)Nc1ccc(Cl)c(NC(=O)CC)c1	/	-14	14	2	/	4	/	/
CN(C)c1ccc(/C=N/NC(=O)c2ccccc2)cc1	0	5	-5	4	-2	/	/	/
CCOc1cc(CNc2ccc3c(c2)OCCO3)cc(Br)c1OCC	/	-26	26	23*	6	21	34*	-4	BODIPY interf DR=>122
CC(C)Cc1c2c([nH]c(=S)c1C#N)CCCC2	0	/	/	20*	1	0	30*	2	BODIPY interf DR=>122
CC(=O)Nc1cccc2ncccc12	0	3	-3	24*	0	27	1	-6
O=C(CSc1nc2ccccc2[nH]1)N1CCN(C(=O)c2ccco2)CC1	0	-12	12	19*	19	-7	1	-4

High-throughput results deposited in PubChem BioAssay by several laboratories.
